Legend:
Rattus norvegicus = species: Rattus norvegicus; assay: Selectivity index, ratio of IC50 for rat MAO-A to IC50 for rat MAO-B
Outline: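 Ratio of IC50 values from rat brain mitochondrial radioenzymatic assays: MAO-A with [14C]5-HT 5 μM, 30 min, and MAO-B with [14C]PEA 0.5 μM, 10 min. Both after 30 min preincubation with compound at 37 °C.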

[1] = biological target: T1, Amine oxidase [flavin-containing] A (Rattus norvegicus, UniProt P21396); assay: Inhibition of MAO-A from Wistar rat brain by radioenzymatic assay
T1 sequence (P21396 whole entry): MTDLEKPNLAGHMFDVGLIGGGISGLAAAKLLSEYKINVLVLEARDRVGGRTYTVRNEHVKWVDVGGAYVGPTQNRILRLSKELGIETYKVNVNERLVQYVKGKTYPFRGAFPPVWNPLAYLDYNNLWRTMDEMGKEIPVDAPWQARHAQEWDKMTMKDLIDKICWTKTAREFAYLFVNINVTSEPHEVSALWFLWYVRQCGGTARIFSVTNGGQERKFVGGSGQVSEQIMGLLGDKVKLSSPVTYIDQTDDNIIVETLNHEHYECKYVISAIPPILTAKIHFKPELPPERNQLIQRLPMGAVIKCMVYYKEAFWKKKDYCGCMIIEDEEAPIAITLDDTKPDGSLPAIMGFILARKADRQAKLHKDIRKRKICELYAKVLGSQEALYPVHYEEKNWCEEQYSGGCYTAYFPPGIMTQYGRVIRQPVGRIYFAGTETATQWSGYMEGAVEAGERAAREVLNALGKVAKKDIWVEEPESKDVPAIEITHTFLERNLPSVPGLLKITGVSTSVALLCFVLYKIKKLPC
Outline: (§1)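 Crude mitochondrial fraction from male Wistar rat brain (150-175 g), 500 μg protein in 0.1 M phosphate pH 7.40. Preincubated 30 min at 37 °C with compound. Substrate then added: [14C]5-HT 5 μM for 30 min (MAO-A) or [14C]PEA 0.5 μM for 10 min (MAO-B), 37 °C. Stopped with acid, deaminated metabolites extracted into ether or toluene, counted by scintillation.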

[2] = biological target: T2, Amine oxidase [flavin-containing] B (Rattus norvegicus, UniProt P19643); assay: Inhibition of MAO-B from Wistar rat brain by radioenzymatic assay; outline: as §1
T2 sequence (P19643 whole entry): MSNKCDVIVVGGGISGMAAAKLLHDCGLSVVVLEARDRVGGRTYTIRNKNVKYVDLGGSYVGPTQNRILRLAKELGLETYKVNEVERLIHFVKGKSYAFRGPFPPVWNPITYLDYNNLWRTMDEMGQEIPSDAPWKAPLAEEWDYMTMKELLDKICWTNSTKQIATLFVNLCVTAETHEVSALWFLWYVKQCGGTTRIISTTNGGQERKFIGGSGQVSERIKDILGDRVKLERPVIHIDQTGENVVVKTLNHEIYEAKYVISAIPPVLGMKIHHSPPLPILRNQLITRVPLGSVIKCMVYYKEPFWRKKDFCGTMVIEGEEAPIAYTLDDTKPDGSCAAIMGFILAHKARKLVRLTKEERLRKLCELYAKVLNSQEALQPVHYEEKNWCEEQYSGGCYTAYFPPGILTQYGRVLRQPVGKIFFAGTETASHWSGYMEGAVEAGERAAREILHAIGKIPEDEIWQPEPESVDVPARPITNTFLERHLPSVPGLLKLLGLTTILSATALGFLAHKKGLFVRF

[3] = Permeability across PAMPA membrane assessed as permeability coefficient at 617 uM by HDM-PAMPA assay; assay type: ADME
Outline: (§2)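 HDM-PAMPA on polycarbonate filters coated with hexadecane (applied in hexane, which was evaporated). Donor at 617 μM in 0.1 M phosphate pH 6.8 with 5% DMSO, same pH in donor and acceptor. Incubated 5 h at room temperature with shaking at 75 rpm. Compartments quantified by HPLC. Pe, retention R and CA(t)/CD(0) calculated by equations 1-2. Quadruplicate.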

[4] = Permeability across PAMPA membrane assessed as amount of drug reaching acceptor compartment at 617 uM by HDM-PAMPA assay; assay type: ADME; outline: as §2
[5] = Octanol-water partition coefficient, log P calculated with Bioloom (BioByte)
[6] = Permeability across PAMPA membrane assessed as retention at 617 uM by HDM-PAMPA assay; assay type: ADME; outline: as §2
[7] = biological target: T1, Amine oxidase [flavin-containing] A; assay: Inhibition of MAO-A from Wistar rat brain at 10 uM by radioenzymatic assay

Compound	Ratio IC50 (Rattus norvegicus)	IC50 [1] [nM]	IC50 [2] [nM]	further results
CNCc1cc(=O)oc2cc(OCc3ccc4c(c3)OCO4)ccc12	270	5400	20	–
NCc1cc(=O)oc2cc(OCc3cccc(Cl)c3)ccc12	133	2000	15	–
NC(=O)Cc1cc(=O)oc2cc(OCc3ccncc3)ccc12	13	26500	2000	–
CN(C)Cc1cc(=O)oc2cc(OCc3cccc(Cl)c3)ccc12	45	50800	1120	–
NC(=O)[C@@H]1CCCN1c1cc(=O)oc2cc(OCc3ccccc3)ccc12	6	99800	16100	–
CN(C)C(=O)Cc1cc(=O)oc2cc(OCc3ccccc3)ccc12	58	23100	400	–
Cc1cc(=O)oc2cc(OCc3cccc(Cl)c3)ccc12	–	–	–	log Pe [3]: -4.13 cm/s; permeability [4]: 3.7%; logP [5]: 4.73; permeability [6]: 72%
CN(C)CCc1cc(=O)oc2cc(OCc3ccccc3)ccc12	56	25900	460	–
NC(=O)[C@@H]1CCCN1Cc1cc(=O)oc2cc(OCc3ccccc3)ccc12	92	35000	380	–
NC(=O)Cc1cc(=O)oc2cc(OCc3cccc(O)c3)ccc12	4	4270	1000	–
CC(C(N)=O)c1cc(=O)oc2cc(OCc3cccc(F)c3)ccc12 (racemic)	20	2000	100	–
CN(Cc1ccccc1)Cc1cc(=O)oc2cc(OCc3cccc(Cl)c3)ccc12	> 13	> 100000	8000	–
N#CCc1cc(=O)oc2cc(OCc3cccc(Cl)c3)ccc12	29	470	16	–
CCCCNC(=O)Cc1cc(=O)oc2cc(OCc3cccc(Cl)c3)ccc12	–	> 100000	> 10000	–
NNC(=O)Cc1cc(=O)oc2cc(OCc3ccccc3)ccc12	36	1440	–	–
CCNCc1cc(=O)oc2cc(OCc3cccc(F)c3)ccc12	226	22600	100	–
NC(=O)Cc1cc(=O)oc2cc(OCc3cccc(F)c3)ccc12	1400	–	–	–
NC(=O)Cc1cc(=O)oc2cc(OCc3cccc(Cl)c3)ccc12	867	26000	30	–
NC(=O)Cc1cc(=O)oc2cc(OCc3ccccc3)ccc12	40	8000	200	–
CN(C)Cc1cc(=O)oc2cc(OCc3ccccc3)ccc12	56	100000	1800	–
O=C(Cc1cc(=O)oc2cc(OCc3cccc(Cl)c3)ccc12)NCc1ccccc1	> 20	> 100000	5000	–
NCc1cc(=O)oc2cc(OCc3ccccc3)ccc12	210	4400	21	–

Compound	Ratio IC50 (Rattus norvegicus)	IC50 [1] [nM]	IC50 [2] [nM]	further results
C[C@H](Nc1cc(=O)oc2cc(OCc3cccc(Cl)c3)ccc12)C(N)=O	–	–	210	inhibition at 10 µM [7]: 35%
CNCc1cc(=O)oc2cc(OCc3ccccc3)ccc12	550	15400	28	–
NC(=O)[C@@H]1CCCN1Cc1cc(=O)oc2cc(OCc3cccc(F)c3)ccc12	> 117	> 100000	850	–
O=c1cc(CNCc2ccccc2)c2ccc(OCc3cccc(Cl)c3)cc2o1	> 28	> 100000	3600	–
CNC(=O)Cc1cc(=O)oc2cc(OCc3cccc(Cl)c3)ccc12	21	500	24	–
NC(=O)[C@H](CO)Nc1cc(=O)oc2cc(OCc3cccc(Cl)c3)ccc12	> 42	> 100000	2400	–
CCCCN(C)C(=O)Cc1cc(=O)oc2cc(OCc3cccc(Cl)c3)ccc12	–	> 100000	> 10000	–
CNCc1cc(=O)oc2cc(OCc3cccc(F)c3)ccc12	–	–	18	–
CN(C)Cc1cc(=O)oc2cc(OCc3cccc(F)c3)ccc12	> 196	> 100000	510	–
CNCCc1cc(=O)oc2cc(OCc3cccc(Cl)c3)ccc12	247	–	–	–
NC(=O)Cc1cc(=O)oc2cc(OCc3cccnc3)ccc12	16	21000	1300	–
CC(C)NCc1cc(=O)oc2cc(OCc3cccc(F)c3)ccc12	24	91000	3800	–
C[C@H](Nc1cc(=O)oc2cc(OCc3ccccc3)ccc12)C(N)=O	147	100000	680	–
CC(C(N)=O)c1cc(=O)oc2cc(OCc3ccccc3)ccc12 (racemic)	63	6260	100	–
N#CCc1cc(=O)oc2cc(OCc3ccccc3)ccc12	0.9	200	230	–
C[C@H](NCc1cc(=O)oc2cc(OCc3ccccc3)ccc12)C(N)=O	13	22700	1800	–
NCCNC(=O)Cc1cc(=O)oc2cc(OCc3cccc(Cl)c3)ccc12	–	> 100000	> 10000	–
NNC(=O)Cc1cc(=O)oc2cc(OCc3cccc(Cl)c3)ccc12	28	2500	90	–
NC(=O)[C@@H]1CCCN1c1cc(=O)oc2cc(OCc3cccc(Cl)c3)ccc12	–	–	9600	inhibition at 10 µM [7]: 5%
CN(C)C(=O)Cc1cc(=O)oc2cc(OCc3cccc(Cl)c3)ccc12	> 2400	–	–	–
CNC(=O)Cc1cc(=O)oc2cc(OCc3ccccc3)ccc12	187	2800	15	–
NCCc1cc(=O)oc2cc(OCc3cccc(Cl)c3)ccc12	127	–	–	–

— ChEMBL document CHEMBL1154599 (J Med Chem, 2009)
